Among the data in ChEMBL document CHEMBL4513216, “Probing the Open Global Health Chemical Diversity Library for Multistage-Active Starting Points for Next-Generation Antimalarials” (ACS Infect Dis, 2020) are cytotoxicity values, retold here.

This data set can be described thus: Toxicity liver stage against HepG2, at 10uM. In kind it is cell-based. Further details: test concentration 10 uM, cell line HepG2-A16-CD81EGFP. Particulars: human, HepG2-A16-CD81EGFP cells; read-out: INHIBITION
The essentials:
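Uninfected HepG2-A16-CD81EGFP cells, 3 × 10^3 per well, 1536-well, plated on prespotted compound at 10 μM final, parasite-free screening media added to match infected plates; puromycin 10 μM positive, DMSO 0.5% negative; run in parallel with 48 h PbLuc assay at 37 °C, 5% CO2; viability by CellTiter-Glo luminescence, normalized to controls.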
Regarding `CC(C)CNC(=O)CN(CC(=O)NCC(C)C)S(C)(=O)=O`, the cytotoxicity at 10 µM was -12.2%. Turning to `Cc1cccc2c1nc1n2[C@@H](CNC(=O)c2ccccn2)COC1`, the cytotoxicity at 10 µM amounted to 6.49%. Regarding `O=C(C1CC1)N1CC[C@H](c2nc3ccccc3o2)C1`, the cytotoxicity at 10 µM is -4.07%. With `COc1ccc2c(c1)OC1(CCN(Cc3cccc(C)c3)CC1)CC2=O`, the cytotoxicity at 10 µM amounted to 5.5%. As to `NC(=O)CN1CC(O)c2ccccc2S1(=O)=O` (stereo unspecified), the cytotoxicity at 10 µM turned out to be 4.37%. As for `O=C(CCc1nnc2ccccn2c1=O)NCc1cccnc1`, the cytotoxicity at 10 µM was -1.74%. For `O=S(=O)(Nc1cnc(N2CCCC2)nc1)c1ccc(C(F)(F)F)cc1` the value was 3.15%; for `COc1ccc(C(=O)Nc2ccccc2-c2ccc(=O)n(C)n2)cc1`, 2.11%. With `O=C(Cc1ccco1)N1CCC2(CCOCC2COCC2CC2)CC1` (stereo unspecified), the cytotoxicity at 10 µM was determined as 4.65%. As for `CCN1CCc2cc(C(=O)N(C)C)c(NCC3CC3)nc2CC1`, the cytotoxicity at 10 µM came to 4.65%. As for `Cc1nc(CN2C(=O)CCC23CCN(c2ncccc2C)CC3)cs1`, the cytotoxicity at 10 µM was -2.07%. For `CN(C)CCOCC1CN(C(=O)c2ccccn2)Cc2ccnn2C1` (stereo unspecified) the value was -3.55%; for `Cn1c(=O)n(C)c2nc(Br)c(CC(=O)c3ccccc3)n2c1=O`, 0.9%. As for `Cc1ccccc1Cn1nnc2cc3c(cc2c1=O)OCCO3`, the cytotoxicity at 10 µM was 1.11%. In the case of `Cc1ccnc(NC(=O)c2cnc(C3CCCNC3)cn2)c1` (stereo unspecified) it was 3.33%; in that of `Cc1ccccc1-c1cncc(C2CCN(S(=O)(=O)N(C)C)CC2)n1`, 0.0706%; in that of `CC1(C(=O)NCc2cc(F)cc(F)c2)CCOCC1`, 4.32%.

Consider `COc1ccc(CN(C(=O)C2CCCS2)c2ccncc2)cc1` (stereo unspecified), for which the cytotoxicity at 10 µM was 5.57%. With `CC(NC(=O)N(C)C1CC1)c1ccc(Oc2cccnc2)c(F)c1` (stereo unspecified), the cytotoxicity at 10 µM was -1.23%. Turning to `C=C(C)CN(CC)C(=O)CN1CCCC1C(=O)N(C)C` (stereo unspecified), the cytotoxicity at 10 µM was determined as 8.52%. For the compound `CC(C(=O)NC1(C#N)CCCCC1)N1CCc2c(ncn2C)C1` (stereo unspecified), the cytotoxicity at 10 µM came to 7.04%. As to `Cc1nnc(CN(C)CC(=O)N2CCCC(C)CC2)n1C` (stereo unspecified), the cytotoxicity at 10 µM worked out at 10.6%. In the case of `Cc1cnn(CCNCC(O)COc2cccc(C(F)(F)F)c2)c1` (stereo unspecified), the cytotoxicity at 10 µM is -21.7%. Regarding `CCc1nnc2n1CCN(C(=O)CCc1ccc3c(c1)OCO3)C2`, the cytotoxicity at 10 µM was -2.62%. In the case of `CN(Cc1noc(C(C)(C)C)n1)CC1CCN(CCO)CC1`, the cytotoxicity at 10 µM stood at 7.17%.

As for `Cc1cc2n(n1)CC(CNCCNC(=O)c1ccc(F)cc1)CN2` (stereo unspecified), the cytotoxicity at 10 µM came out at 6.15%. In the case of `CCc1cc(N2CCC(NC(=O)CCC3CCCO3)CC2)ncn1` (stereo unspecified) it was 8.31%; in that of `CCOCc1ccc(NC(=O)C(C)C)cc1`, 2.25%; in that of `COc1c(Cl)cc(C(=O)NCCNc2ncccn2)cc1Cl`, -9.32%. Turning to `CCOc1ccc(NC2CCN(C(C)C)C2=O)cn1` (stereo unspecified), the cytotoxicity at 10 µM is -17%. As for `CCOc1cccc(CCNC(=O)Cc2cccc(O)c2)n1`, the cytotoxicity at 10 µM is -5.26%.

As to `CSCC1CCN(C(=O)c2ccccc2NCc2cccnc2)C1` (stereo unspecified), the cytotoxicity at 10 µM is -3.33%. In the case of `O=C(Nc1nccs1)C1CCN(Cc2cccc3c2OCCO3)CC1` it was -1.95%; in that of `CCc1ccc(CCn2cnc(C#N)n2)cc1`, -0.224%; in that of `Cc1ccc(C(=O)NCC2CCCCO2)c(=O)[nH]1` (stereo unspecified), -0.628%. For the compound `Cc1nsc(N2CCN(C(=O)Nc3cccc(C#N)c3)CC2)n1`, the cytotoxicity at 10 µM was -18.7%. `COc1ccc(CC(=O)N2CC[C@@H]3CN(C)S(=O)(=O)[C@@H]3CC2)cc1`: the cytotoxicity at 10 µM stood at 4.33%. On to `COCCN(C)C(=O)c1cc2c(s1)CCN2C(=O)C1CC1`, for which the cytotoxicity at 10 µM was -7.38%. In the case of `Cn1nnc2c1C(COCC1CC1)CN(C(=O)C1=CCCC1)C2` (stereo unspecified) it was -102%. For `O=C(C1CCOCC1)N1CC[C@H](O)[C@@H]1Cc1cccnc1` the value was -104%; for `Cc1ccc(C(=O)N2CCO[C@H]3[C@H](OCC4CCOCC4)CC[C@@H]32)o1`, 4.28%; for `COCC(=O)N1CC[C@@H](O)[C@@H]1Cc1ccccc1`, -1.26%. Turning to `CCCc1n[nH]c(=O)n1Cc1ccccc1F`, the cytotoxicity at 10 µM was determined as 2.24%. For `Cc1ocnc1C(=O)N1CCN(CCOc2ccccc2)CC1`, the cytotoxicity at 10 µM is 1.12%.

Consider `CCCN1CCN(C(=O)c2ccc(Cl)cn2)[C@H]2CS(=O)(=O)C[C@H]21`, for which the cytotoxicity at 10 µM is -4.15%. On to `N[C@H]1CN(C(=O)CCc2ccccn2)C[C@@H]1c1ccccc1`, for which the cytotoxicity at 10 µM is -0.23%. With `COc1cccc2c1OCC(C(=O)N(Cc1ccncc1)CC(C)C)C2` (stereo unspecified), the cytotoxicity at 10 µM is -13.9%.

Turning to `Cc1cc(CNC(=O)C(c2ccc(F)cc2)N(C)C)n[nH]1` (stereo unspecified), the cytotoxicity at 10 µM is -15%. Turning to `CC(=O)Nc1ccc2nc(-c3nccn3CC(C)(C)CO)ccc2c1`, the cytotoxicity at 10 µM was 3.89%. As for `O=C(Nc1cccc2c1CCCC2)c1cccc(CN2CC[C@H](O)C2)c1`, the cytotoxicity at 10 µM is -9.32%. Take `O=C(N[C@H]1COC[C@@H]1N1CCCC1)c1csc(Cc2ccccc2)n1`: the cytotoxicity at 10 µM was -30.2%.

On to `CNS(=O)(=O)CCn1cc(-c2cc3c(cc2OC)CCC3)nn1`, for which the cytotoxicity at 10 µM was -2.12%. Consider `O=C1CC(NS(=O)(=O)N2CCOCC2)CN1Cc1ccc(F)cc1` (stereo unspecified), for which the cytotoxicity at 10 µM is -11%. Take `Cc1cccc2[nH]c(C3CCCN(Cc4ccccc4C(=O)O)C3)nc12` (stereo unspecified): the cytotoxicity at 10 µM turned out to be 7.28%.

For `COCc1nc(C2CC2)nn1-c1ccccc1Cl`, the cytotoxicity at 10 µM was -0.808%. Turning to `O=C(O)c1cccnc1CN1CCCCC1CCc1ccccn1` (stereo unspecified), the cytotoxicity at 10 µM was found to be 7.4%. As for `CC[C@@H](c1ccccc1)n1c(C2CC2)n[nH]c1=O`, the cytotoxicity at 10 µM is -8.67%. On to `CN(Cc1nccn1C)c1nccc(N2CCCC(O)C2)n1` (stereo unspecified), for which the cytotoxicity at 10 µM was -8.29%. As to `CN(C)CC1(O)CCCN(C(=O)c2cnc(-c3ccccn3)nc2)C1` (stereo unspecified), the cytotoxicity at 10 µM is -5.53%. In the case of `NC(=O)c1cncc(-n2ccc(-c3cnccn3)n2)c1` it was -11.9%; in that of `CCn1c(CC2CCN(S(=O)(=O)c3cccc(C)c3)CC2)nn(C)c1=O`, 2.01%; in that of `CCC[C@@H]1CN(Cc2ccc(C(F)(F)F)nc2)C[C@H]1NS(C)(=O)=O`, 10.5%. For `Cc1ncc(CC(=O)N2CCC(N3C[C@@H](C)O[C@@H](C)C3)CC2)c(=O)[nH]1` the value was 3.26%; for `CN(c1ccncn1)C1CC2(CCN(C(=O)CCc3cccs3)C2)C1` (stereo unspecified), -1.34%; for `Cc1nc(-c2ccccc2)n(CC(=O)NC2CCCCC2)n1`, -1.16%. For `CCOc1ccc(CC(=O)N2CCCC(n3nc(C)nc3C)C2)cc1` (stereo unspecified) the value was -3.18%; for `Cc1cnn(CC2CN(Cc3ccc(C(N)=O)cc3)CCO2)c1` (stereo unspecified), -2.28%; for `CC(C)Cc1cc(NC(=O)c2ccccn2)n(C)n1`, -7.22%.

In the case of `Cc1cc(C(=O)N2CCCC2)ccc1NCC(=O)N1CCCCC1C` (stereo unspecified), the cytotoxicity at 10 µM worked out at 5.12%. Turning to `Cc1nn(C)c(Cl)c1C1CCCN1Cc1nc(C2CC2)no1` (stereo unspecified), the cytotoxicity at 10 µM is -6.42%. In the case of `CC(C)c1ncc2c(n1)CN(CC(=O)Nc1ccncc1)CC2`, the cytotoxicity at 10 µM was -3.23%. For `CSc1nccn1-c1cccc(C(=O)NCCN2CCS(=O)(=O)CC2)c1`, the cytotoxicity at 10 µM was -3.97%. With `CCn1cc(NC(=O)C2CCN(CC(=O)NCC(C)C)CC2)cn1`, the cytotoxicity at 10 µM was -7.52%. `NC(=O)CC1CCCCN1C(=O)c1cccc(C(F)(F)F)c1` (stereo unspecified): the cytotoxicity at 10 µM was -1.03%. Regarding `Cc1cc(C)n(-c2ccc(CNCc3ccc(F)cc3F)cn2)n1`, the cytotoxicity at 10 µM was -12.2%. Consider `O=C(NCCNc1cnccn1)N1CCCC(N2CCCC2)C1` (stereo unspecified), for which the cytotoxicity at 10 µM was -3.12%. For the compound `COCCN1CCN(CC(C)(O)c2cccc(C(F)(F)F)c2)CC1` (stereo unspecified), the cytotoxicity at 10 µM is -24.2%. Consider `CCc1ccc(OCC(O)CN2CCN(CC)CC2)cc1` (stereo unspecified), for which the cytotoxicity at 10 µM was -6.54%. `CS(=O)(=O)NC1CCCN(C(=O)Nc2cccnc2)C1` (stereo unspecified): the cytotoxicity at 10 µM is -14.2%.

In the case of `COc1ccnc(N2CCN(C(=O)CN3CCCC3=O)CC2)n1`, the cytotoxicity at 10 µM is -5.21%.

With `CN(C)C1CCN(C(=O)c2ccc(Cn3ccccc3=O)o2)CC1`, the cytotoxicity at 10 µM is -2.11%. With `COc1ccc(CNCc2ccnc(N3CCCCC3)c2)cc1OC`, the cytotoxicity at 10 µM is 0.222%.

For `CC(=O)c1cccc(OCC(=O)NS(=O)(=O)c2ccc(C)s2)c1`, the cytotoxicity at 10 µM was -8.29%. `Cc1cccc(NC2CCN(C(=O)Nc3cc(C)on3)CC2)n1`: the cytotoxicity at 10 µM was -13.7%. In the case of `COCCOc1ncccc1CNCc1c(C)nn(C)c1N(C)C` it was -9.36%; in that of `CCc1n[nH]c(C2CN(C(=O)c3nc(C)ncc3Cl)CCO2)n1` (stereo unspecified), -7.25%; in that of `Cc1cc(N2CCN(Cc3ccnn3C)CC2)cc(C2CCCN2)n1` (stereo unspecified), 6.97%. In the case of `Cc1ccc(C2(CN3CCN(Cc4cn(C)nc4C)CC3)CC2)cc1`, the cytotoxicity at 10 µM came out at 1.74%.

`CCC(CN1CCN(C)CC1)NC(=O)C1(c2cccc(F)c2)CC1` (stereo unspecified): the cytotoxicity at 10 µM came to 3.54%. With `CN(C)C(=O)COC1COC2(CCN(CC3CC3)CC2)C1` (stereo unspecified), the cytotoxicity at 10 µM was -108%. In the case of `CN(C)C(=O)C1CCN(C2CCN(CC3CC3)CC2)CC1` it was 4.55%; in that of `O=C1C[C@H]2[C@@H](CCN2C(=O)Cc2cccs2)N1Cc1ccncc1`, 6.12%. Regarding `Cc1cccc(CN2CCN3C[C@H](Oc4cncnc4)C[C@H]3C2)n1`, the cytotoxicity at 10 µM was -91.9%. For the compound `CN(C)CCn1c2c(ccc1=O)CC(NC(=O)c1ccsc1)CC2` (stereo unspecified), the cytotoxicity at 10 µM is 2.15%.

Turning to `O[C@@H]1CC(CNCc2cccc(Cl)c2)(COc2cccnc2)C[C@@H]1O` (stereo partly specified), the cytotoxicity at 10 µM was -1.29%. Turning to `O=C1C[C@@H]2CC[C@H](CN1)N2C1CCOCC1`, the cytotoxicity at 10 µM was -5.1%.
